Laboratory results from ChEMBL document CHEMBL4513216, “Probing the Open Global Health Chemical Diversity Library for Multistage-Active Starting Points for Next-Generation Antimalarials” (ACS Infect Dis, 2020).

Experiment: Toxicity liver stage against HepG2, at 10uM
Format: cell-based
Parameters: test concentration 10 uM, cell line HepG2-A16-CD81EGFP
Conditions: human, HepG2-A16-CD81EGFP cells; read-out: INHIBITION
Summary of the method: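 Uninfected HepG2-A16-CD81EGFP cells, 3 × 10^3 per well, 1536-well, plated on prespotted compound at 10 μM final, parasite-free screening media added to match infected plates; puromycin 10 μM positive, DMSO 0.5% negative; run in parallel with 48 h PbLuc assay at 37 °C, 5% CO2; viability by CellTiter-Glo luminescence, normalized to controls.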

| SMILES | cytotoxicity at 10 µM [%] |
| --- | --- |
| O=C(NC1CCCCC1)c1ccc(COCC(F)(F)F)o1 | 14.1 |
| COc1ccc(-c2cn3c(n2)CO[C@@H](CNCc2nccn2C)C3)cc1 | -0.765 |
| O=c1cc(CSc2nnc[nH]2)nc2sc3c(n12)CCCC3 | -6.04 |
| O=S1(=O)c2cccnc2OC(COc2ccccc2)CN1CC1CC1 (centres undefined) | -3.24 |
| O=C(O)CCC(=O)N1CCC(c2noc3cc(F)ccc23)CC1 | -14.8 |
| CC(C)Oc1ccc(CC2=N[C@](C)(CO)CO2)cc1 | 16.3 |
| CCCN1CCc2nc(SCc3c(C)cc(C)cc3C)[nH]c(=O)c2C1 | -2.33 |
| CC(C)CCn1nc2ccc(S(=O)(=O)N3CCOCC3)cn2c1=O | -2.13 |
| COc1cccc(C(O)CN2CCN(c3cccc(C)c3)CC2)c1 (centres undefined) | -3.85 |
| CCOCC(=O)NCCCn1ccnc1-c1ccccc1 | -1.11 |
| O=C(O)CC(CC(=O)NCCc1ccsc1)c1cccs1 (centres undefined) | -10.9 |
| O=C(CCc1ccccc1)N1C[C@H]2CCN[C@H]2C1 | -4.22 |
| O=C1N(Cc2ccncc2)CCC12CCCNC2 (centres undefined) | 4.26 |
| CN1CCN(C(=O)c2cccn2C)Cc2cccnc21 | 5.73 |
| O=C1COc2ccc(S(=O)(=O)N3CCOCC3)c3c2N1CCC3 | 7.55 |
| O=C(NCc1ccco1)N1CCCCC1c1nc(C2CC2)no1 (centres undefined) | -7.86 |
| CCOc1ccc(-c2cc(=O)n3c(n2)CCCCC3)cc1 | 5.36 |
| Cc1csc(NC(=O)C(C)Oc2ccc3c(c2)OCO3)n1 (centres undefined) | 8.06 |
| COC(=O)c1ccnn1COc1ccc(Cl)cc1 | -14.8 |
| CCn1cc(NC(=O)C2CCC(=O)N2Cc2ccc(C)o2)cn1 (centres undefined) | -2.92 |
| Cc1cn[nH]c1C1COCCN1C(=O)c1ccc2[nH]nnc2c1 (centres undefined) | 2.73 |
| CSc1nnc(C2CCN(C(=O)N3CCCC3)CC2)n1C | 2.11 |
| c1cnc2c(CN3CCCCC3c3ccncn3)cnn2c1 (centres undefined) | -10.2 |

| SMILES | cytotoxicity at 10 µM [%] |
| --- | --- |
| CN1CCN(c2ncccn2)CC(C(=O)N(C)C)C1 (centres undefined) | 0.651 |
| CN1CCC(c2n[nH]cc2-c2ccnc(N)c2)C1 (centres undefined) | 3.79 |
| Oc1cc(C2CCCCN2C2CCCC2)nc(-c2ccncc2)n1 (centres undefined) | 5.94 |
| COc1cccc(CNCc2nc3ccccc3c(=O)[nH]2)c1 | 1.26 |
| CO[C@H]1CN(S(=O)(=O)c2ccc(C)cc2)C[C@@]12CCCO2 | -0.479 |
| CCn1ccc2ccnc(CC3CN(C(=O)c4ccc(F)cc4)C3)c21 | -3.3 |
| CC(=O)N1CCN([C@@H]2CC[C@@H](NC(=O)c3cncc(C)c3)[C@H]2O)CC1 | 2.6 |
| COc1ccc(Br)cc1SCCC(N)=O | 7.72 |
| Cc1ccc(C(=O)Nc2cc(C(N)=O)ccc2CN(C)C)cc1Cl | 18.5 |
| Cc1cc(CN(C)Cc2cnc3c(c2)c(C)nn3C)no1 | 0.995 |
| Cn1cc(S(=O)(=O)NCC(C)(O)c2ccsc2)cn1 (centres undefined) | 22.1 |
| COC(=O)c1ccc(CN2CCC(c3n[nH]c(C)n3)CC2)s1 | -2.87 |
| CNC(=O)c1cccc(CN2CCC(N(C)Cc3nnc(C)o3)C2)c1 (centres undefined) | 8.75 |
| Cc1cnn(C2CCCN(C(=O)CN(C)c3cnccn3)C2)c1 (centres undefined) | -8.73 |
| Cc1cc(C(C)(O)CNC(=O)CCn2ccnc2C(C)C)c(C)o1 (centres undefined) | 4.27 |
| COc1ccc(Oc2ncccc2NC(=O)N2CC[C@H](O)C2)cc1 | 1.7 |
| CC(C(=O)NC1(C#N)CCCCC1)N1CCc2c(ncn2C2CC2)C1 (centres undefined) | 7.66 |
| Cc1cccc(NCCNc2ccc(C#N)cn2)n1 | 18 |
| CC1CN(c2ccc(NC(=O)Cn3cccn3)cc2)CCO1 (centres undefined) | 3.94 |
| CC(CNC(=O)N1CCS(=O)(=O)CC1)Cc1cccs1 (centres undefined) | -9.47 |
| CSc1nsc(NC(=O)N2CCc3ccccc3C2)n1 | 11.3 |
| Cc1ncsc1C(=O)N1CCN(Cc2cscn2)CC1 | -2.65 |
| CCCc1ccc(S(=O)(=O)NC(=O)CCc2cscn2)cc1 | 1.12 |

| SMILES | cytotoxicity at 10 µM [%] |
| --- | --- |
| Cc1cc(C)n(CC2CCCN2C(=O)c2ccc3[nH]c(=O)[nH]c3c2)n1 (centres undefined) | 3.18 |
| CS(=O)(=O)CCn1ccc(NC(=O)Cc2cccc(Cl)c2)n1 | -3.36 |
| CC(CC(=O)NCCS(N)(=O)=O)C1CCCCC1 (centres undefined) | -9.52 |
| O=S(=O)(NCCN1CCOCC1)c1cncc(Cl)c1 | 2.77 |
| CC(=O)c1c[nH]c(C(=O)N2CCN(C(C(N)=O)c3ccccc3)CC2)c1 (centres undefined) | 8.61 |
| Cc1nc(C2(NCc3cc(C#N)ccc3F)CCCCC2)no1 | 9.68 |
| CNC(=O)N(Cc1c(F)cccc1F)C1CCCC1 | 8.23 |
| CC(Cn1cccn1)NCCS(=O)(=O)c1ccccc1 (centres undefined) | -3.63 |
| CC1CCN(c2ccnc3ccc(Br)cc23)CC1 | 15.4 |
| CC(C)CNC(=O)CNC(=O)NCC(O)c1ccc2ccccc2c1 (centres undefined) | -2.52 |
| N#Cc1cccc(S(=O)(=O)N2CC(CC(=O)O)c3ccccc32)c1 (centres undefined) | -1.11 |
| CCN(CCC(=O)OC)C(=O)c1cc(F)cc2[nH]cnc12 | -7.37 |
| CC(C(=O)N(C)Cc1nnc2n1CCC2)S(C)(=O)=O (centres undefined) | -6.56 |
| CN1CCN(S(=O)(=O)c2cccnc2)c2cnccc21 | -0.376 |
| CN(CC(=O)NC(Cc1ccccc1)C1CCCC1)S(C)(=O)=O (centres undefined) | 15.1 |
| COC(=O)N1CCN(CCCc2nnnn2-c2ccccc2)CC1 | 14 |
| CC(C)(C)Oc1ccc(NCC(=O)NCc2ccco2)cc1 | 2.21 |
| Cn1ncnc1NCc1ccccc1Cl | -8.04 |
| O=C(NCC1(O)CCOC1)c1ccccc1Cl (centres undefined) | -40.3 |
| O=C(Nc1cccnn1)NC(CCCO)c1ccccc1 (centres undefined) | -0.908 |
| Cc1cc(CCC(=O)N2CCC(O)CC2)ccc1Br | -4.3 |
| COCCC(=O)N1CCC2(COCc3cnc(-c4ccccc4)nc32)C1 (centres undefined) | 3.6 |
| O=C(C1CCC1)N1CCn2c(COc3ncccn3)nnc2C1 | 3.09 |

| SMILES | cytotoxicity at 10 µM [%] |
| --- | --- |
| CS(=O)(=O)N1CCc2[nH]cnc2C12CCN(C(=O)c1ccc[nH]1)CC2 | -1.42 |
| Cc1ccc2nc(C)cc(C(=O)NCc3csc(N(C)C)n3)c2c1 | 1.21 |
| Cc1nc2c(c(N3CCCOCC3)n1)CCN(C(=O)N1CCCC1)CC2 | 9.2 |
| COc1ccc(C(=O)N2CCC(c3nccn3C(C)C)CC2)cc1OC | 1.52 |
| Cc1cc(CNC(=O)C2CC(=O)N(CCN(C)C)C2)cc(C)n1 (centres undefined) | 3.05 |
| CC(C)c1noc(C2CC(=O)N(CCN(C)C)C2)n1 (centres undefined) | -8.25 |
| COCCN(Cc1ccncc1)C(=O)CCSCc1ccc(F)cc1 | 0.807 |
| CCCc1nnc(NCCc2noc(C3CC3)n2)o1 | 0.0902 |
| CCCn1ccnc1CN1C[C@@H](CN2CCCN(C)CC2)[C@@H](CO)C1 | 2.81 |
| CN1CCC(NN2CCN(C)CC2)CC1 | -2.76 |
| O=C(c1cccc(Oc2ccccc2)c1)N1CCCC(O)(CO)CC1 (centres undefined) | -3.17 |
| CN(C)C(=O)CN1CCC(c2nnc(Cn3cccn3)n2C2CC2)CC1 | -6.65 |
| O=C1NC[C@@]2(C(=O)O)CN(Cc3cccc(CN4CCOCC4)c3)C[C@@H]12 | -7.98 |
| Cc1nc(NC(=O)N2CCCC(C(F)(F)F)C2)nn1C (centres undefined) | 9.56 |
| Cc1ccsc1CCNC(=O)C1(Oc2cccnc2C)CCNCC1 | -2.37 |
| COc1ccc(CCN2CCCC(CN(C)Cc3[nH]cnc3C)C2)cc1 (centres undefined) | -11.7 |
| Cc1nc(N(C)C)ncc1C(=O)N(Cc1ccncc1)CC1CCCO1 (centres undefined) | -1.59 |
| CCCc1nnc(NCCCn2nc(C)c(Cl)c2C)o1 | -0.351 |
| Cc1cccnc1CC(C)N(C)Cc1cccs1 (centres undefined) | -12.4 |
| O=C(NCc1ccc(C(=O)N2CCCC2)cc1)c1cn2c(n1)CNCC2 | -10.2 |
| Cc1cnc(N2CCCC(O)C2)nc1-c1ccnn1C (centres undefined) | -0.271 |
| COCc1nc2ncc3c(=O)n(-c4cccc(OC)c4)ccc3n2n1 | 8.99 |
| Cc1ccc(CCNC(=O)CC2COCCN2S(=O)(=O)N(C)C)s1 (centres undefined) | 1.69 |

| SMILES | cytotoxicity at 10 µM [%] |
| --- | --- |
| Cc1ccc(C(=O)O)c(N2CC(C)(C)[C@@](C)(O)C2)n1 | 4.5 |
| CC(C)CN1CCc2[nH]cnc2C12CCN(C(=O)c1cccnc1)CC2 | 23.4 |
| CNc1cc(CCNC(=O)c2cccnc2)nc(-c2ccncc2)n1 | 1.52 |
| CC(c1ccccc1Cl)N(C)Cc1nc2c(cnn2C)c(=O)[nH]1 (centres undefined) | -5.19 |
| Cc1ccc(NC(=O)C2CSCN2C(=O)c2ccncc2)c(C)c1 (centres undefined) | -10.4 |
| CCn1ccnc1CN1CCCN(C(=O)c2ccnn2C)CC1 | -5.39 |
| c1cncc(-c2noc(CN3CCOC(Cn4cccn4)C3)n2)c1 (centres undefined) | -11.4 |
| Cc1cccc(NS(=O)(=O)c2cc(C(=O)O)oc2C)c1Cl | -14.6 |
| COc1cc(CNC2CCc3nc(C(C)C)nn3C2)cc2c1OCO2 (centres undefined) | -5.82 |
| Cc1nc(C)c(CC(=O)Nc2ncc(C)s2)c(=O)[nH]1 | -5.49 |
| CC(C)c1ncc2c(n1)CN(Cc1cccc(C#N)c1)CC2 | -9.03 |
| Cn1cc(C2CCCN2Cc2csc(-c3ccsc3)n2)cn1 (centres undefined) | -8.21 |
| COc1ccc(CCN2CCCC2Cn2nc(C)nc2C)cc1 (centres undefined) | -7.16 |
| CN(Cc1nnc2n1CCC2)C(=O)NCCc1ccc2c(c1)OCO2 | -4.77 |
| O=C(NCCN1CCCCC1)c1ccoc1 | -11.3 |
| Cc1cc(N2CCC(CC(N)=O)CC2)nc(-c2ccncc2)n1 | -7.22 |
| O=C1CC2(CCNCC2)C(=O)N1Cc1ccc(F)cc1 | 6.68 |
| Cc1cc(C)nc(NCCC(=O)NCCn2ccnc2C)n1 | 2.77 |
| CN(C)CCCNCCC(c1ccccc1)C1CCOC(C)(C)C1 (centres undefined) | -7.91 |
| COCCN1CCC2(CC1)CC(NC(=O)C1CC1)c1ccccc1O2 (centres undefined) | 1.67 |
| CCCNCc1cn(Cc2ccccc2)nc1-c1cccnc1 | 5.13 |
| CNC(=O)[C@@H]1C[C@H]2CN(C(=O)c3ccco3)C[C@H]2N1C(C)C | -1.84 |
